Source: ChEMBL document CHEMBL2146408, “Primary amino acid derivatives: compounds with anticonvulsant and neuropathic pain protection activities” (J Med Chem, 2011)
Calls of active or inactive are those of the source. The calls are words filed in the database; no cut-off is given here.

Legend:
Mus musculus [1] = test: Anticonvulsant activity in NMRI mouse assessed as protection against subcutaneous pentylenetetrazol-induced seizure at 30 to 300 mg/kg, ip after 0.5 to 4 hrs; type: functional, organism-based
[2] = Neurotoxicity in po dosed Sprague-Dawley rat assessed as minimal motor impairment after 30 mins by rotorod test; type: toxicity, organism-based; details: in vivo
Mus musculus [3] = test: Anticonvulsant activity in ip dosed CF1 mouse assessed as protection against maximal electroshock-induced seizure after 30 mins; type: functional; details: 0.5 h
In short: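 Adult male albino CF-1 (Carworth Farms No. 1) mice dosed ip under the NINDS ASP; maximal electroshock seizure test. For compounds with sufficient activity, a dose-response curve was run at the time of peak effect (hours).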

[4] = Neurotoxicity in ip dosed NMRI mouse assessed as minimal motor impairment after 30 mins; type: toxicity, organism-based; details: in vivo
In short: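 Adult male NMRI mice dosed ip at UCB Pharma. Neurological toxicity was scored on the rotorod test 30 min after dosing.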

Mus musculus [5] = test: Antinociceptive activity in ip dosed NMRI mouse assessed as inhibition of formalin-induced neuropathic pain after 30 mins; type: functional; details: 0.5 h
In short: (§1)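 NMRI mice dosed ip at UCB Pharma, then tested in the formalin model of neuropathic pain. ED50 in mg/kg read 30 min after administration. Single-dose runs report the percentage protected.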

Mus musculus [6] = test: Anticonvulsant activity in ip dosed NMRI mouse assessed as protection against maximal electroshock-induced seizure after 30 mins; type: functional; details: 0.5 h
In short: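 Adult male NMRI mice dosed ip (UCB Pharma). MES test run per the Klitgaard procedure. […] Single-dose runs report the percentage of animals protected.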

Mus musculus [7] = test: Anticonvulsant activity in ip dosed NMRI mouse assessed as protection against 6 Hz psychomotor seizure after 30 mins; type: functional; details: 0.5 h; for minimal effective dose: read-out: MED
In short: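 Adult male NMRI mice dosed ip (UCB Pharma). 6 Hz psychomotor seizure model at 44 mA, per Kaminski and co-workers.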

[8] = Neurotoxicity in ip dosed CF1 mouse assessed as minimal motor impairment after 30 mins; type: toxicity, organism-based; details: in vivo
Mus musculus [9] = species on record: Mus musculus; test: Protective index, ratio of TD50 for NMRI mouse to ED50 for NMRI mouse formalin-induced neuropathic pain model; type: functional
Mus musculus [10] = test: Antinociceptive activity in NMRI mouse assessed as inhibition of formalin-induced neuropathic pain at 74 mg/kg, ip after 30 mins; type: functional; design: scale not given: the % may be the effect or the level left; details: route intraperitoneal; in short: as §1
Mus musculus [11] = test: Anticonvulsant activity in ip dosed CF1 mouse assessed as protection against 6 Hz psychomotor seizure after 30 mins; type: functional; details: 0.5 h
In short: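 Adult male albino CF-1 mice dosed ip (NINDS ASP). 6 Hz psychomotor seizure test at 32 mA, per Stables and Kupferberg.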

Mus musculus [12] = species on record: Mus musculus; test: Protective index, ratio of TD50 for CF1 mouse to ED50 for CF1 mouse by maximal electroshock seizure test; type: functional
In short: (§2)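 Protective index computed as rotorod (mice) or behavioral (rats) TD50 divided by MES ED50, both in mg/kg in the same species and route.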

Rattus norvegicus [13] = test: Anticonvulsant activity in po dosed Sprague-Dawley rat assessed as protection against maximal electroshock-induced seizure after 30 mins; type: functional; details: 0.5 h
Rattus norvegicus [14] = species on record: Rattus norvegicus; test: Protective index, ratio of TD50 for Sprague-Dawley rat to ED50 for Sprague-Dawley rat by maximal electroshock seizure test; type: functional; in short: as §2
Mus musculus [15] = test: Antinociceptive activity in NMRI mouse assessed as inhibition of formalin-induced neuropathic pain at 83 mg/kg, ip after 30 mins; type: functional; design: scale not given: the % may be the effect or the level left; details: route intraperitoneal; in short: as §1
Mus musculus [16] = test: Antinociceptive activity in NMRI mouse assessed as inhibition of formalin-induced neuropathic pain at 71 mg/kg, ip after 30 mins; type: functional; design: scale not given: the % may be the effect or the level left; details: route intraperitoneal; in short: as §1
Mus musculus [17] = test: Antinociceptive activity in NMRI mouse assessed as inhibition of formalin-induced neuropathic pain at 68 mg/kg, ip after 30 mins; type: functional; design: scale not given: the % may be the effect or the level left; details: route intraperitoneal; in short: as §1

Compound | ED50 (Mus musculus [3]) | TD50 at 0.5 h [4] | ED50 (Mus musculus [5]) | ED50 (Mus musculus [6]) | also measured
CC(C)(C)[C@@H](N)C(=O)NCc1ccccc1 | – | – | – | – | Activity (Mus musculus [1]): inactive; TD50 at 0.5 h [2]: > 500 mg/kg
CC(=O)NC(CN(C)C)C(=O)NCc1ccccc1 (racemic) | < 30 mg/kg | < 100 mg/kg | – | – | –
CCCOCC(N)C(=O)NCc1ccccc1 (racemic) | – | – | > 130 mg/kg | 69 mg/kg | ED50 (Mus musculus [7]): > 130 mg/kg
CC(=O)NC(C(=O)NCc1ccccc1)c1ccccc1 (racemic) | 20 mg/kg | – | – | – | –
COC[C@@H](N)C(=O)NCc1ccccc1 | – | < 30 mg/kg | – | – | TD50 at 0.5 h [8]: > 120 mg/kg; Ratio TD50/ED50 (Mus musculus [9]): >1.8; Activity (Mus musculus [1]): inactive
C#CCOCC(N)C(=O)NCc1ccccc1 (racemic) | – | – | 74 mg/kg | 46 mg/kg | minimal effective dose (Mus musculus [7]): 130 mg/kg; Activity (Mus musculus [10]): 27%; TD50 at 0.5 h [8]: 47 mg/kg
CC(=O)NC(CN)C(=O)NCc1ccccc1 (racemic) | – | > 100 mg/kg | – | – | –
C=CCOCC(NC(C)=O)C(=O)NCc1ccccc1 (racemic) | < 30 mg/kg | < 30 mg/kg | – | – | –
CC[C@@H](N)C(=O)NCc1ccccc1 | 18 mg/kg | 80 mg/kg | 22 mg/kg | 16 mg/kg | minimal effective dose (Mus musculus [7]): 62 mg/kg; ED50 (Mus musculus [11]): 50 mg/kg; Ratio TD50/ED50 (Mus musculus [12]): 4.4; Activity (Mus musculus [1]): inactive; ED50 (Rattus norvegicus [13]): 11 mg/kg; TD50 at 0.5 h [2]: > 500 mg/kg; Ratio TD50/ED50 (Rattus norvegicus [14]): >45
CC(C)[C@H](N)C(=O)NCc1ccccc1 | – | > 300 mg/kg | – | – | Activity (Mus musculus [1]): inactive
C#CCOCC(NC(C)=O)C(=O)NCc1ccccc1 (racemic) | – | 59 mg/kg | – | – | –
CC(=O)NC(CO)C(=O)NCc1ccccc1 (racemic) | < 100 mg/kg | < 300 mg/kg | – | – | –
NC(CN1CCOCC1)C(=O)NCc1ccccc1 (racemic) | – | – | 69 mg/kg | 89 mg/kg | ED50 (Mus musculus [7]): > 84 mg/kg
CC(=O)N[C@H](CO)C(=O)NCc1ccccc1 | – | > 500 mg/kg | – | – | –
N[C@@H](CO)C(=O)NCc1ccccc1 | – | – | > 62 mg/kg | – | ED50 (Mus musculus [7]): > 62 mg/kg; TD50 at 0.5 h [8]: > 110 mg/kg
CCC[C@H](N)C(=O)NCc1ccccc1 | – | – | 100 mg/kg | > 37 mg/kg | ED50 (Mus musculus [7]): > 210 mg/kg
CN(C)CC(N)C(=O)NCc1ccccc1 (racemic) | – | – | 83 mg/kg | 94 mg/kg | ED50 (Mus musculus [7]): > 110 mg/kg; Activity (Mus musculus [15]): 14%
CCOCC(N)C(=O)NCc1ccccc1 (racemic) | – | – | 71 mg/kg | 73 mg/kg | Activity (Mus musculus [16]): 19%; ED50 (Mus musculus [7]): 120 mg/kg; Activity (Mus musculus [1]): inactive
N[C@H](CO)C(=O)NCc1ccccc1 | – | – | > 62 mg/kg | > 62 mg/kg | ED50 (Mus musculus [7]): > 62 mg/kg; TD50 at 0.5 h [8]: > 110 mg/kg
CCC(NC(C)=O)C(=O)NCc1ccccc1 (racemic) | < 100 mg/kg | > 300 mg/kg | – | – | –
CCCC(N)C(=O)NCc1ccccc1 (racemic) | – | – | – | 39 mg/kg | minimal effective dose (Mus musculus [7]): 120 mg/kg; Activity (Mus musculus [17]): 17%
CC(=O)NC(C(=O)NCc1ccccc1)c1ccsc1 (racemic) | 88 mg/kg | – | – | – | –
COC[C@H](N)C(=O)NCc1ccccc1 | – | – | – | – | Ratio TD50/ED50 (Mus musculus [9]): 0.5
CC(=O)NC(C(=O)NCc1ccccc1)c1cccs1 (stereo unspecified) | 45 mg/kg | – | – | – | –
COCC(N)C(=O)NCc1ccccc1 (racemic) | 84 mg/kg | 290 mg/kg | – | – | –
COC[C@@H](NC(C)=O)C(=O)NCc1ccccc1 [LACOSAMIDE] | – | – | – | – | Activity (Mus musculus [1]): inactive; TD50 at 0.5 h [2]: > 500 mg/kg
